PRMT1 FP inh: inhibitors of human PRMT1; Q99873; recombinant PRMT1, activity-based probe fluorescence polarization; inhibition, % at 2.79 µM; 1.3% of 370,000 active; AID 652257;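 active means inhibition above about 21% made by adding two undisclosed values, limit read from the data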
Target sequence (Q99873 whole entry, looked up): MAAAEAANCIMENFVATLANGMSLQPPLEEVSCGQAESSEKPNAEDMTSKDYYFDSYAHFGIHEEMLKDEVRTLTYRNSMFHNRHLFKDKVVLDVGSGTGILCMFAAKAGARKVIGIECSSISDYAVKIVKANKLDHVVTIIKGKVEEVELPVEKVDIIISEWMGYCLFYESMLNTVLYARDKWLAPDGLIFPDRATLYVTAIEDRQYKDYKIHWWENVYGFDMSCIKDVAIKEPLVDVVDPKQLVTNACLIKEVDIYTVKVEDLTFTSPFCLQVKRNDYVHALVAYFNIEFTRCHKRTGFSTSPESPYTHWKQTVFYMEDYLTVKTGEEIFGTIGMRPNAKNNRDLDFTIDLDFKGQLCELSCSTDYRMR
ABHD4 inh: inhibits mouse alpha/beta hydrolase domain 4 | inhibition, % at 8.92 µM | 0.54% of 370,000 active | Q8VD66 | purified mABHD4, FP-Rh probe fluorescence polarization | AID 720543;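 active means inhibition exceeding the mean over every tested compound plus 3 SD, cut at about 30% in these data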;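 further: 0% = plate median of compound wells and 100% = S159A mutant with DMSO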
Target sequence (Q8VD66 whole entry, looked up, the tested form may be a part): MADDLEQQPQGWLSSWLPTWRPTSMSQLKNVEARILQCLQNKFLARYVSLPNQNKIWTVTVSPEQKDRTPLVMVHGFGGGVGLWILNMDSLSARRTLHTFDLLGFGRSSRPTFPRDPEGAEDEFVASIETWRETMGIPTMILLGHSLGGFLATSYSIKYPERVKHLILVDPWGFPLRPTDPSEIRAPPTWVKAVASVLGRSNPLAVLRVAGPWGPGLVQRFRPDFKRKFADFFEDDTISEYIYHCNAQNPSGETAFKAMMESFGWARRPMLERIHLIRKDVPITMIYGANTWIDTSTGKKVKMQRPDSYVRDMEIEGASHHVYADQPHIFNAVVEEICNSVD
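Doses – 8.92 µM, single dose · Material – wild-type mouse ABHD4 protein · Replication – single well per compound (singlicate) · Measure – percent inhibition of probe binding, normalized to plate controls · Schedule – 45 min compound pre-incubation plus 60 min probe step, 25 °C · Detection – fluorescence polarization with parallel and perpendicular emission, 525/598 nm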
HTRA1 inh: inhibitors of human serine peptidase HTRA1. AID 504803. Q92743. recombinant HTRA1, FP-rhodamine activity-based probe, fluorescence polarization. 0.5% of 340,000 active. inhibition, % at 5.96 µM; in the data active means inhibition above about 36%;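 further: 0% = enzyme with DMSO and 100% = wells lacking enzyme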
rCAG RNA binder: r(CAG) repeat RNA binding | TO-PRO-1 dye displacement fluorescence | inhibition, % at 3 µM | 1.3% of 370,000 active | AID 651821;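 active means inhibition above the plate cutoff, the mean of all test compounds on that plate plus 3 SD, cut at about 35% in these data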;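 further: 0% = DMSO alone and 100% = 100 µM mitoxantrone as full dye displacement; higher means more dye released from RNA so lower well fluorescence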
SIAE primary: inhibitors of human sialic acid acetylesterase SIAE; inhibition, % at 9.66 µM; SIAE FP-Rh probe binding, fluorescence polarization; Q9HAT2; AID 1053197; 0.69% of 370,000 active;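 active means inhibition above a cutoff: mean of compounds within the control limits plus 3 SD of those, cut at about 17% in these data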;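 further: 0% = plate median of compound wells and 100% = probe without SIAE protein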
rCAG bind conf: r(CAG) RNA repeat binding, confirmation | shares compounds with rCAG RNA binder | TO-PRO-1 dye displacement fluorescence | inhibition, % at 3 µM | 70% of 4,300 active | AID 652065;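 active means inhibition above a per-plate cutoff, the mean inhibition of sample wells plus 3 SD, cut at about 35% in these data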;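 further: loss of TO-PRO-1 fluorescence as compound displaces dye from 1x1 AA loop RNA; 0% = DMSO only wells and 100% = 100 µM mitoxantrone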
DNA CAG counter: counter-screen for rCAG RNA binders: DNA CAG dye complex inhibitors. inhibition, % at 3 µM. d(CAG) DNA oligo TO-PRO-1 dye displacement, fluorescence. 94% of 4,300 active. shares compounds with rCAG RNA binder;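 active means inhibition above its plate's cutoff, the mean test-well inhibition plus 3 SD, cut at about 4.8% in these data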;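 further: 0% = DNA dye mix with DMSO and 100% = 100 µM mitoxantrone; hits displace the dye from DNA and so lower well fluorescence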
DNA CAG DR: DNA CAG dye complex inhibition, dose response counter-screen. shares compounds with rCAG RNA binder. DNA CAG/GTC duplex TO-PRO-1 dye displacement fluorescence. IC50, µM. 20% of 250 active; in the data active means IC50 below about 10 µM
Numbers without * were called inactive; i = inactive; · = no result shown. Shown are actives, neighbours in structure and some others; about 3.3% of the full set was active somewhere.

SMILES	PRMT1 FP inh	ABHD4 inh	HTRA1 inh	rCAG RNA binder	SIAE primary	rCAG bind conf	DNA CAG counter	others
CCCC(=O)N1CCC[C@]2(CC[C@@H](CCC#N)O2)C1	2.1	4.0	·	0.7	-3.3	·	·
Cc1ccnc(OC(C(=O)O)C(OCc2ccccc2)(c2ccccc2)c2ccc(C(F)(F)F)cc2)n1 (stereo unspecified)	-2.7	16.2	-9.2	49.8*	-8.3	49.3*	13.8*	DNA CAG DR=>29.9
Cn1c(SCc2ccccc2)nnc1-c1ccco1	2.0	0.4	6.0	0.8	-8.0	·	·
Cc1cc(/C=C2\SC(=S)NC2=O)c(C)n1C	22.5*	20.7	28.9	51.4*	-1.9	22.2	7.9*
CC(Oc1ccccc1Cl)C(=O)Nc1ccc(S(=O)(=O)Nc2nccs2)cc1 (stereo unspecified)	-0.5	2.4	-5.7	54.5*	10.3	53.8*	13.4*
CN(C)c1cccc(CNC(=O)c2csc([C@@H]3O[C@H](CO)[C@@H](O)[C@H]3O)n2)c1	-6.2	5.0	·	2.4	1.0	·	·
CCC[C@H]1[C@@H](NC(=O)c2ccc(Cl)c(C(F)(F)F)c2)CC[C@@]23CCCN2C(=O)CCC[C@@H]13	1.5	0.6	·	·	2.7	·	·
O=C(NNC(=S)Nc1ccc(Br)cc1)c1ccc(N2CCOCC2)c([N+](=O)[O-])c1	0.9	2.8	14.0	72.6*	4.0	66.8*	28.1*
c1cncc(Oc2ccc(NCCc3c[nH]c4ccccc34)cc2)c1	4.4	18.1	·	12.0	8.9	·	·
O=C(NNC(=S)Nc1ccc(Cl)c(Cl)c1)c1cccc([N+](=O)[O-])c1	-2.0	16.7	·	78.9*	-2.6	78.9*	33.1*
COc1ccc(/C=N/NC(=O)c2[nH]c3ccc(C)cc3c2-c2ccccc2)c(C(=O)O)c1OC	0.7	14.3	-14.4	38.5*	-2.7	46.1*	14.8*
COc1ccccc1CCC(=O)Nc1ccc(S(=O)(=O)Nc2nccs2)cc1	0.3	-10.1	0.8	36.9*	1.1	27.5	9.2*
O=C(Nc1ccc(S(=O)(=O)Nc2nccs2)cc1)c1cc(-c2ccccn2)nc2ccccc12	0.2	-11.8	-9.6	66.3*	-18.6	61.0*	25.6*
CC1(C(=O)NS(=O)(=O)Cc2cccc(Cl)c2)CCN1C(=O)C1(c2ccc(Cl)cc2)CC1 (stereo unspecified)	-1.9	12.7	·	54.4*	-6.2	44.7*	11.5*
Cc1ccc2nc(-c3ccc(Cl)cc3)c(Cc3ccccc3C(F)(F)F)n2c1	2.6	4.1	·	9.3	3.4	·	·
Cc1ccc(-c2nc3ccc(Cl)cn3c2Cc2ccccc2C(F)(F)F)cc1	1.8	16.3	·	42.0*	-3.1	33.5	6.8*
O=C(CCN1C(=O)/C(=C/c2ccc(F)cc2)SC1=S)NCCc1ccc(O)cc1	-3.6	-21.6	-13.1	6.0	-82.8	·	·
C[C@@H]1CN([C@@H](C)CO)C(=O)CCCn2cc(nn2)CO[C@H]1CN(C)S(=O)(=O)c1ccc(C#N)cc1	-1.6	1.8	2.6	1.7	-2.1	·	·
O=C(O)c1ccc(CSc2nc(-c3ccccc3)cc(C(F)(F)F)n2)cc1	4.1	-1.0	-11.7	54.9*	-10.3	55.6*	12.7*
CCc1nnc(NS(=O)(=O)c2ccc(N/C=C/C(=O)c3ccc(C)cc3)cc2)s1	-0.2	23.3	-14.1	49.5*	-6.9	72.5*	34.3*	DNA CAG DR=9.65*
Cc1onc(-c2ccccc2Cl)c1C(=O)Nc1nnc(-c2cccc([N+](=O)[O-])c2)s1	-2.1	-6.9	-4.6	41.9*	4.0	34.2	7.4*
CCc1nnc(NS(=O)(=O)c2ccc(N/C=C\C(=O)c3ccc(C)cc3)cc2)s1	2.6	8.1	-19.7	54.6*	-13.0	71.9*	38.5*
O=C(NNC(=S)Nc1cccc(C(F)(F)F)c1)c1cccc(Cl)c1	2.5	3.2	7.8	46.9*	-1.5	47.9*	14.1*
Cc1ccc(C)c(OC(=O)C2CSC3(C)CCC(=O)N23)c1C (stereo unspecified)	-2.8	6.3	1.7	-1.3	-1.3	·	·
CSCCC(c1nc2ccccc2[nH]1)n1c(=O)c(-c2cccnc2)nc2ccccc21 (stereo unspecified)	9.1	1.4	·	7.4	1.0	·	·
SMILES	PRMT1 FP inh	ABHD4 inh	HTRA1 inh	rCAG RNA binder	SIAE primary	rCAG bind conf	DNA CAG counter	others
CCOC(=O)[C@]12CCCC=C1N(Cc1ccc(OC)cc1)C(=O)[C@@H]2CC(=O)NCc1ccccc1	0.5	-0.6	·	3.2	10.4	·	·
COc1ccc(OCCC(=O)Nc2ccccc2)cc1	-4.1	-5.8	5.4	-1.6	-14.7	·	·
O=C(COc1ccccc1Cl)Nc1ccc(C(=O)O)cc1NC(=O)COc1ccccc1Cl	-1.1	-12.0	-1.6	67.2*	-6.3	53.2*	19.2*
COc1cc(/C=N/n2c(-c3ccccc3)n[nH]c2=S)cc(OC)c1OC	3.4	2.8	-1.2	9.6	1.6	·	·
C=CCOc1ccc(Br)cc1/C=C1/SC(=Nc2ccc(C(=O)O)cc2)NC1=O	4.4	-35.7	-21.6	13.5	-21.9	·	·
CCn1nc(NS(=O)(=O)c2ccc([N+](=O)[O-])cc2)c2cc3ccc(C)cc3nc21	6.3	-5.5	8.5	52.6*	1.5	36.7*	9.6*
O=C1N(c2ccccc2)CC2CC(c3ccccc3)N3CCCC123 (stereo unspecified)	2.9	4.9	·	11.8	-1.1	·	·
C#CCOCCOCCOCCNc1nc(N2CCN(C(=O)[C@H](CCCCN)n3cc([C@@H](N)CC(C)C)nn3)CC2)nc(N2CCN(C(=O)[C@H](Cc3cc4ccccc4[nH]3)n3cc([C@@H](N)CC(C)C)nn3)CC2)n1	7.1	5.4	·	·	-0.8	·	·
Cc1ccc(NC(=O)CC2S/C(=N/N=C/c3c[nH]c4ccccc34)NC2=O)cc1 (stereo unspecified)	1.5	0.6	0.3	47.4*	-5.7	64.2*	23.4*
N#Cc1cccc(NC(=O)COC(=O)c2cc(S(=O)(=O)Nc3ccccc3Cl)ccc2O)c1	-2.0	-5.7	-14.6	52.0*	-16.3	45.1*	15.4*
O=C(CCCN1C(=O)/C(=C\c2cccs2)SC1=S)Nc1ccc(O)cc1	-0.2	-0.7	-3.1	9.0	-1.1	·	·
O=S1(=O)CC2c3ccccc3CN2CN1CCc1ccccc1 (stereo unspecified)	6.7	-1.3	·	4.2	-2.5	·	·
CCCSc1nnc(N2C(=O)C(O)=C(C(=O)c3ccco3)C2c2ccccc2F)s1 (stereo unspecified)	20.0	-14.5	-14.7	47.6*	-3.7	41.4*	10.8*
O=C(O)/C(=C\c1ccc2ccccc2c1)c1cccc2ccccc12	-1.5	-11.3	-9.5	57.8*	5.5	52.3*	17.4*
Cc1ccccc1NC(=O)COC(=O)c1ccc(C)c(S(=O)(=O)N2CCCCC2)c1	2.6	-6.3	-6.8	0.9	-3.6	·	·
O=C(CCN1C(=O)S/C(=C\c2ccc(F)cc2)C1=O)Nc1ccc(O)cc1C(=O)O	5.0	5.9	1.4	48.7*	11.8	28.1	6.8*
CN(Cc1ccccc1)C(=O)OCc1cn(Cc2c(F)cccc2F)nn1	-0.2	0.0	·	1.5	3.1	·	·

Screening data (PubChem)
